hERG rescue: compounds protecting human hERG from proarrhythmic drug block. Q12809. CHO-hERG, FluxOR thallium flux, dofetilide IC70 present. activation (rescue from dofetilide block), less the hit threshold, % at 10 µM. 310,000 compounds, 0.51% hits. AID 1511;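 active means activation above the mean of controls blocked by dofetilide plus 5 SD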;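 further: thallium influx through hERG after potassium depolarization seen as dye fluorescence rise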
KCNK3 block: human KCNK3 channel inhibition, primary screen; O14649; CHO-KCNK3 thallium flux, FluxOR fluorescence; stronger effect = lower value; B-score at 10 µM; 340,000 compounds, 0.84% hits; AID 602410;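 active means B-score under library mean minus 4 SD, starting fluorescence ratio at most library mean plus 5 SD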;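 further: more negative B-score means stronger inhibition of thallium flux through KCNK3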
KCNQ1 block: blocks the human KCNQ1 potassium channel; AID 2642; B-score at 10 µM; CHO-K1 KCNQ1, FluxOR thallium flux fluorescence; stronger effect = higher value; 310,000 compounds, 1.3% hits; P51787;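 active means compounds whose thallium flux B-score, printed positive for inhibition, exceeds three library SD while starting fluorescence stays within three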;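 further: channel opened by potassium depolarization with thallium stimulus after 20 min compound exposure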
Target sequence (P51787 whole entry, looked up): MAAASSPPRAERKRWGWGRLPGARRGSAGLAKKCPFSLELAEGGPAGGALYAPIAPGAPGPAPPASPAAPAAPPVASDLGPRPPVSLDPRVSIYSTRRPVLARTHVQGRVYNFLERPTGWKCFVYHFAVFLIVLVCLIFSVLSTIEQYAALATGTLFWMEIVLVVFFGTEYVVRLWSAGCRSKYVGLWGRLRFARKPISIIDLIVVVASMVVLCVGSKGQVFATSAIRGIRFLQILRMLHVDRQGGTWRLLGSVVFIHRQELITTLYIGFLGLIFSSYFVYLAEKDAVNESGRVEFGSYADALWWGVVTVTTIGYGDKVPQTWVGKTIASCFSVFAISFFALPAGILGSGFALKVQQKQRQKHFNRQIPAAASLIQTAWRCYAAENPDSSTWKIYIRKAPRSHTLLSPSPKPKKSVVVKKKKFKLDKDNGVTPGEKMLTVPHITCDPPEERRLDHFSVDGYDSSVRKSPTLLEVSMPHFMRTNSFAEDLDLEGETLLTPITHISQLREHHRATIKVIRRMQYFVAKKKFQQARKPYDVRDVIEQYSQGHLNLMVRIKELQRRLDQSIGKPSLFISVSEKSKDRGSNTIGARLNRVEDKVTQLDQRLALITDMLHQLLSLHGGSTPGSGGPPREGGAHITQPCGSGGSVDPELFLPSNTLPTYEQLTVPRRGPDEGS
Kir21 block: blocks the mouse Kir2.1 inward-rectifier potassium channel; P35561; 310,000 compounds, 0.85% hits; B-score at 10 µM; HEK293-Kir2.1, FluxOR thallium flux fluorescence; stronger effect = lower value;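 active means fluorescence ratio B-score at or below minus 3 SD of library scores, with starting-brightness B-score within 2 SD, cut at about -4.2 in these data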;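 further: channel flux triggered by added potassium and thallium sulfate stimulus; B-score of peak minus minimum fluorescence over baseline after thallium stimulus; more negative B-score means stronger Kir2.1 block with less thallium influx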
KCNQ1 pot: potentiates or activates the human KCNQ1 potassium channel; P51787; CHO-K1 KCNQ1, thallium flux FluxOR fluorescence; stronger effect = higher value; B-score at 10 µM; 310,000 compounds, 0.35% hits;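 active means fluorescence ratio B-score, a plate-corrected score, at least three library SD, with initial intensity B-score within 5 SD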
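assay system = CHO-K1 cells stably expressing KCNQ1 | medium = assay buffer, equal DMSO in all wells | timing = 37 °C overnight plating, 90-min dark dye load, 20-min compound pretreatment | measured by = kinetic FluxOR thallium fluorescence, 10-s 1-Hz baseline, 110-s post-stimulus read | measure = fluorescence change relative to baseline, converted to B score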
KCNK9 block: human KCNK9 channel inhibition; HEK293 KCNK9, FluxOR thallium flux fluorescence; stronger effect = lower value; B-score at 10 µM; 310,000 compounds, 1.2% hits;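 active means ratio B-score over 3 SD below the library mean, with starting fluorescence within 5 SD of its mean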;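 further: negative B-score means less thallium flux so channel inhibition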
KCNK9 inh conf: human KCNK9 inhibitor confirmation; shares compounds with KCNK9 block; HEK293 KCNK9 cells, FluxOR thallium flux fluorescence; inhibition, % at 10 µM; 4,900 compounds, 43% hits; AID 492992;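 active means thallium signal inhibited by more than 5 SD of the compound-free buffer control wells, on both duplicate plates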;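 further: 0% = assay buffer control wells without compound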
Kir21 sel: mouse Kir2.1 off-target activity of KCNK9 modulators; 4,900 compounds, 4% hits; shares compounds with KCNK9 block; Kir2.1 cells, FluxOR thallium flux fluorescence; inhibition, % at 10 µM;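 active means thallium signal drop more than 5 SD beyond the mean of the no-compound control wells, seen in both duplicate plates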;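 further: signal is fluorescence rise after thallium addition divided by baseline fluorescence; plate controls were assay buffer only for no effect and full block by chlorpromazine control for full effect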
KCNK9 uninduced: non-induced cell nonspecific activity of KCNK9 modulators; shares compounds with KCNK9 block; non-induced KCNK9-HEK293, FluxOR thallium flux; AID 492997; inhibition, % at 10 µM; 4,900 compounds, 40% hits;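 active means thallium signal drop beyond 5 SD of the untreated control mean, on both duplicate plates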;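 further: plate controls were buffer only IC0 wells for no effect and SID17386958 at its maximal inhibitory level for full effect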
Active calls of the source: *; i = inactive; x = no result given. Shown are actives, neighbours in structure and some others; about 3.7% of the full set was active somewhere.

SMILES	hERG rescue	KCNK3 block	KCNQ1 block	Kir21 block	KCNQ1 pot	KCNK9 block	KCNK9 inh conf	Kir21 sel	KCNK9 uninduced
O=C(CCC(=O)N(CC(=O)NC1CCCC1)Cc1ccc(F)cc1)Nc1nccs1	-5	i	i	-0.05	i	i	x	x	x
O=C(CCN1CCCCC1)c1ccc2c(c1)OCCO2	1	i	i	0.34	i	i	x	x	x
CCCCCCC(=O)N1CCCC(c2nc(-c3cccc(OC)c3)no2)C1 (stereo not drawn)	-15	i	i	-1.6	i	i	i	i	i
COc1ccc(OCC(=O)NC(=S)Nc2ccccc2F)cc1	-2	i	i	0.03	i	i	i	i	i
O=C(O)CN1C(=O)/C(=C\c2cccc(OCc3ccc(Cl)cc3Cl)c2)SC1=S	-2	i	i	-1.9	i	i	i	i	i
Cc1cccc(CC(=O)OCn2nnc3ccccc3c2=O)c1	-14	i	i	0.17	i	i	i	i	i
C=CCN1CCN(C(=O)c2cc3c(s2)CCCC3)CC1	-4	i	i	-0.03	i	i	x	x	x
COc1ccc(NC(=O)N(C)C[C@H]2Oc3c(NC(=O)Cc4ccccc4)cccc3C(=O)N([C@H](C)CO)C[C@@H]2C)cc1	x	i	x	x	x	x	x	x	x
CC1=NCCN1S(=O)(=O)c1c(C(C)C)cc(C(C)C)cc1C(C)C	-10	i	i	-0.47	i	-8.3*	i	i	i
CCOc1ccc(NS(=O)(=O)c2csc(C(N)=O)c2)cc1	-4	i	i	0.83	i	i	x	x	x
Cc1ccc(-c2cccc(C(=O)NCCc3ccccc3)n2)c2ccccc12	-12	i	i	1.2	i	-17*	76%*	i	32%*
O=c1c2ccccc2c(-c2ccccc2)nn1Cc1c(Cl)cccc1Cl	-1	i	i	-0.14	i	-10*	33%*	i	36%*
CCOc1ccc2nc(N3C(=O)/C(=C/c4ccccc4)NC3=S)sc2c1	45*	i	i	1.2	134*	i	i	i	i
COc1cc(C)c(/C=C(\C#N)C(=O)Nc2cccc(C)c2)cc1C(C)C	-4	i	i	-1.2	i	i	i	i	i
O=c1[nH]c(COc2ccc(Cl)cc2Br)nc2ccccc12	-9	i	i	1.1	i	i	x	x	x
COc1cc2c(cc1OC)C(c1cccc(OC)c1OC)CC(=O)N2 (stereo not drawn)	-7	i	i	-0.1	i	i	x	x	x
Cc1ccc(/C=C2\SC(=S)N(c3c(C)n(C)n(-c4ccccc4)c3=O)C2=O)cc1	-7	i	i	1.1	i	i	i	i	i
Cn1nc(C(=O)Nc2cccc(S(=O)(=O)N3CCCCC3)c2)c2ccccc2c1=O	x	i	x	x	x	x	x	x	x
CCC(C)(C)n1nnnc1C(C(C)C)N(Cc1cccnc1)Cc1ccco1 (stereo not drawn)	-4	i	i	-0.09	i	i	x	x	x
Cc1ccc(-c2c(C)sc3ncn(CC(=O)N4CCOCC4)c(=O)c23)cc1C	-12	i	i	-0.21	i	i	i	i	i
Cc1ccc(SC[C@H](C)CN2CC[C@H](C)CCC2=O)cc1	-8	i	i	-4.7*	i	i	i	i	i
CCOC(=O)C1CCN(CCCSc2ccc(Cl)cc2)CC1	-5	i	i	-4.2*	i	i	i	i	i

Compound activity deposited in PubChem BioAssay by Johns Hopkins Ion Channel Center.
